Laboratory results as given in ChEMBL document CHEMBL3352530, “Nitrogen-containing dihydro-β-agarofuran derivatives from Tripterygium wilfordii” (J Nat Prod, 2014).

What was measured:
PBMC [1] = experiment: Immunosuppressive activity in anti-CD3/anti-CD28-induced human PBMC after 96 hrs by flow cytometry; format: functional, cell-based
How it was run: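 Healthy-donor PBMCs isolated by Lymphoprep density-gradient centrifugation, held in complete medium at 10⁶ cells/mL. Stimulated with plate-bound anti-CD3 (2 μg/mL) plus soluble anti-CD28 (1 μg/mL) monoclonal antibodies. Incubated 96 h with varying compound concentrations in DMSO (less than 0.025%) or vehicle alone. Proliferation measured by flow cytometry.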

PBMC [2] = experiment: Cytotoxicity against human PBMC after 96 hrs by flow cytometry; format: cell-based
How it was run: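 PBMCs isolated from healthy donors by Lymphoprep density-gradient centrifugation and resuspended in complete medium. Cells at 10⁶ cells/mL incubated without stimulation for 96 h with different concentrations of compound or vehicle alone. Cell survival read by flow cytometry.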

SMILES | IC50 (PBMC [1]) [µM] | IC50 (PBMC [2]) [µM]
CC(=O)OC[C@]12[C@H](OC(C)=O)[C@H](OC(C)=O)[C@@H]3[C@@H](O)[C@@]14O[C@@]3(C)COC(=O)c1cccnc1[C@@H](C)[C@H](C)C(=O)O[C@@H]([C@H](OC(=O)c1ccccc1)[C@@H]2OC(C)=O)[C@]4(C)O | 32.9 | 56.3
CC(=O)O[C@@H]1[C@@H]2[C@@H](OC(C)=O)[C@@]34O[C@@]2(C)COC(=O)c2cccnc2CC[C@](C)(OC(=O)c2ccoc2)C(=O)O[C@@H]([C@H](O)[C@H](O)[C@@]3(CO)[C@@H]1O)[C@]4(C)O | 8.67 | > 100
CC(=O)OC[C@]12[C@H](OC(C)=O)[C@H](OC(C)=O)[C@@H]3[C@@H](OC(C)=O)[C@@]14O[C@@]3(C)COC(=O)c1cccnc1CC[C@](C)(OC(=O)c1ccoc1)C(=O)O[C@@H]([C@H](OC(=O)c1ccoc1)[C@@H]2OC(C)=O)[C@]4(C)O | 4.95 | 26.4
CC1(C)O[C@]23[C@H](OC(=O)c4cccnc4)[C@H]1C[C@@H](OC(=O)/C=C\c1ccccc1)[C@]2(CO)[C@@H](OC(=O)c1ccccc1)CC[C@]3(C)O | 24.7 | 57.6
CC(=O)OC[C@]12[C@H](OC(C)=O)[C@H](OC(C)=O)[C@@H]3[C@@H](OC(C)=O)[C@@]14O[C@@]3(C)COC(=O)c1cccnc1CCC(C)(O)C(=O)O[C@@H]([C@H](OC(C)=O)[C@@H]2OC(C)=O)[C@]4(C)O (some centres not stated) [ALATUSININE] | 45.9 | 75.7
COc1c(C)c2c(c(O)c1C/C=C(\C)CCC(=O)O)C(=O)OC2 [MYCOPHENOLIC ACID] | 0.18 | > 100
